# Source: PMC7941041 (Biochemistry and Biophysics Reports, 2021)
# Square brackets hold non-standard residues; d marks the D form. pS = N[C@@H](COP(=O)(O)O)C(=O)O
# B1: phosphorylated stargazin peptide pStg(phos) (peptide)
# peptide: Ac-RIP[pS]YRYR-NH2
# SMILES: CC[C@H](C)[C@H](NC(=O)[C@H](CCCNC(=N)N)NC(C)=O)C(=O)N1CCC[C@H]1C(=O)N[C@@H](COP(=O)(O)O)C(=O)N[C@@H](Cc1ccc(O)cc1)C(=O)N[C@@H](CCCNC(=N)N)C(=O)N[C@@H](Cc1ccc(O)cc1)C(=O)N[C@@H](CCCNC(=N)N)C(N)=O
# Tests used:
# [1] = biological target: T1, hArc-NL (residues 207–277) (Homo sapiens, UniProt Q7LC44); assay: ITC analysis of peptide binding to hArc-NL; conditions: 20 mM Tris-HCl pH 7.4, 150 mM NaCl, +25 °C, one-site binding model
# T1 sequence (Q7LC44 207-277): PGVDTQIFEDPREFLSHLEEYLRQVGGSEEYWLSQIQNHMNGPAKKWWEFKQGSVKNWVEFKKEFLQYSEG
# How it was run: (§1)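 Human Arc constructs carried a cleavable His-MBP tag and were expressed in E. coli BL21 with IPTG induction at +30 °C. They were purified by Ni-NTA and size-exclusion chromatography, and TEV cleavage left an N-terminal GAMG. Peptides were N-acetylated and C-amidated. Peptide (2.5–5.0 mM) was titrated into the cell containing protein (0.25–0.5 mM).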
# [2] = biological target: T2, hArc-CT (residues 206–396, containing both lobes) (Homo sapiens, UniProt Q7LC44); assay: ITC analysis of peptide binding to hArc-CT; conditions: 20 mM Tris-HCl pH 7.4, 150 mM NaCl, +25 °C, one-site binding model
# T2 sequence (Q7LC44 206-396): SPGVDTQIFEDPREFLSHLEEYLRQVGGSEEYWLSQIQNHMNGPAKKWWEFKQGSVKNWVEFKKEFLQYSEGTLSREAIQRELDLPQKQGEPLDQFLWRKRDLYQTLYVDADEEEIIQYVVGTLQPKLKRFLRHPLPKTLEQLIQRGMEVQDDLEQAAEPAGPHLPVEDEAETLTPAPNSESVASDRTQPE
# How it was run: as §1
# [3] = biological target: T3, human Arc N-lobe (hArc-NL, residues 207–277) (human, UniProt Q7LC44 207-277); assay: ITC
# T3 sequence: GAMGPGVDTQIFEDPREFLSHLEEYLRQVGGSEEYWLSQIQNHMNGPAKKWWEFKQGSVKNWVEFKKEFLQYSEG
# [4] = biological target: T4, human Arc C-terminal domain (hArc-CT, residues 206–396, containing both lobes) (human, UniProt Q7LC44 206-396); assay: ITC
# T4 sequence: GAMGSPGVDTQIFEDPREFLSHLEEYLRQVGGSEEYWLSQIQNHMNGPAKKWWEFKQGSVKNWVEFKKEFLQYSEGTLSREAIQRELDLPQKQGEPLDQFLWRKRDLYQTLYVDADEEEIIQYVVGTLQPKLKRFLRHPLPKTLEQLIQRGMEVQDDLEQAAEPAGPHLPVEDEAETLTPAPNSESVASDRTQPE
Molecule,-TΔS [1],ΔH [1],-TΔS [2],ΔH [2],Kd [3],dH [3],Kd [4],dH [4]
Ac-MPGCFRMR-NH2 [GKAP-R5],+4.7 kcal/mol/°,-8.2 ± 0.3 kcal/mol,,,,,,
Ac-RIPSYRYR-NH2 [pStg(wt)],+7.0 kcal/mol/°,-13.1 ± 0.1 kcal/mol,+6.4 kcal/mol/°,-12.0 ± 0.2 kcal/mol,,,,
Ac-RIPSYRYRYQRRSRSSSRSTE-NH2 [pStg(long)],,,+14.0 kcal/mol/°,-20.2 ± 0.2 kcal/mol,,,,
Ac-TSPKFRSR-NH2 [GKAP-R4],+6.6 kcal/mol/°,-10.9 ± 0.4 kcal/mol,+2.5 kcal/mol/°,-6.8 ± 0.1 kcal/mol,,,,
Ac-TSPKFRSRNESYMRAMST-NH2 [GKAP-R4(long)],+3.1 kcal/mol/°,-7.2 ± 0.2 kcal/mol,+2.2 kcal/mol/°,-6.8 ± 0.2 kcal/mol,,,,
Ac-RIPSYRYR-NH2 [stargazin peptide pStg(wt)],,,,,33.6 ± 1.1 µM,-13.1 ± 0.1 kcal/mol,80 ± 4 µM,-12 ± 0.2 kcal/mol
B1,,,,,,-66.5 ± 0.6 kcal/mol,,
Ac-TSPKFRSRNESYMRAMST-NH2 [long GKAP repeat 4 peptide],,,,,426 ± 12 µM,-7.2 ± 0.2 kcal/mol,391 ± 18 µM,-6.8 ± 0.2 kcal/mol
Ac-RIPSYRYRYQRRSRSSSRSTE-NH2 [long stargazin peptide pStg(long)],,,,,,,26.4 ± 1.2 µM,-20.2 ± 0.2 kcal/mol
Ac-TSPKFRSR-NH2 [GKAP repeat 4 peptide],,,,,714 ± 19 µM,-10.9 ± 0.4 kcal/mol,763 ± 10 µM,-6.8 ± 0.1 kcal/mol
Ac-MPGCFRMR-NH2 [GKAP repeat 5 peptide],,,,,2390 ± 314 µM,-8.2 ± 0.3 kcal/mol,,
